# MrgX1 antagonist – human MrgX1 receptor antagonism, primary screen; Q96LB2; MRGX1-HEK293 calcium flux, Fluo-4, BAM8-22 antagonism; hits give low values; B-score at 10 µM; actives 1.3% (n = 310,000); AID 588676;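 active = calcium-response B-score plate-corrected more than 3 library SD below zero, starting fluorescence within 5 deviations, no agonist response on first addition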;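 note: peak minus trough fluorescence over baseline after final BAM8-22 challenge near maximal dose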
# Target sequence (Q96LB2 whole entry, looked up): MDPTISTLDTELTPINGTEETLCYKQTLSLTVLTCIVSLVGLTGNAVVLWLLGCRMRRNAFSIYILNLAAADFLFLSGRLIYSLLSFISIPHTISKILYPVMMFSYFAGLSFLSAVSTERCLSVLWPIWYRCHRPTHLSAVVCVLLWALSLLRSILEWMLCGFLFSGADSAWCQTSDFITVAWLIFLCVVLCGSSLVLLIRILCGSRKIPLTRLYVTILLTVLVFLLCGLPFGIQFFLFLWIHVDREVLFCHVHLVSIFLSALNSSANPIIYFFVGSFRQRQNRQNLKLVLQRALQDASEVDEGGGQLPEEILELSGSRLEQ
# RGS4 block – inhibitors of human RGS4. HEK293 M3R/RGS4 inducible, Fluo-4 calcium flux; hits give high values; triggered by carbachol at its EC20. B-score at 10 µM. actives 0.45% (n = 310,000). AID 463165;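 active = B-score, a plate-corrected calcium signal, over three deviations above library mean, with baseline fluorescence within five deviations of library mean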;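 note: RGS4 expression induced by doxycycline in cells with stable M3 receptor; B-score is computed from the integrated fluorescence ratio over baseline after carbachol; higher B-score means a larger calcium signal and so more RGS4 inhibition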
# Target sequence (P49798 whole entry, looked up): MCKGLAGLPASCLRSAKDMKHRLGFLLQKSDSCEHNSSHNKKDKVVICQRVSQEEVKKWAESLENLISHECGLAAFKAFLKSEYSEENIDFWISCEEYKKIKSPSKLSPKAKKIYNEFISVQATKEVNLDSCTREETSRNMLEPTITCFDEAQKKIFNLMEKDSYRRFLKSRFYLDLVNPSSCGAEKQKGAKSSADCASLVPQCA
# RGS4 pot – potentiators or activators of RGS4; HEK293 M3R/inducible RGS4, carbachol calcium flux Fluo4; hits give low values; actives 0.92% (n = 310,000); AID 463111; B-score at 10 µM;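 active = B-score of the integrated calcium signal more than 4 SD below the library mean, with starting fluorescence not abnormally high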;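 note: negative B-score means reduced calcium response which marks RGS4 activation or potentiation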
#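 Also added: carbachol at ECmax as muscarinic agonist stimulus; Assay system: HEK293 cells with stable M3R and inducible RGS4; Timing: overnight RGS4 induction, 30 min dye load 37 °C, 20 min compound RT; Measured by: Fluo4-AM (2 µM) calcium-flux fluorescence, kinetic read.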
# MrgX1 ag – agonists of human MrgX1 receptor; MrgX1-HEK293 cells, Fluo-4 calcium fluorescence, agonist mode; hits give high values; actives 0.44% (n = 310,000); B-score at 10 µM; Q96LB2;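 active = calcium response B-score plate-corrected fluorescence ratio at least 3 library SD, with starting fluorescence B-score inside 5 SD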
#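 Test system: Stable human MrgX1 HEK293 cell line | Schedule: Overnight plating before 1 h dye loading | Read-out basis: Baseline-normalised fluorescence change ratio, B-scored | Detection: Kinetic calcium dye fluorescence, Fluo-4 NW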
# MrgX1 PAM – allosterically activates human MrgX1 receptor signaling | Q96LB2 | MrgX1-HEK293, Fluo-4 calcium flux, FDSS; hits give high values | B-score at 10 µM | actives 0.63% (n = 310,000) | AID 588675;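 active = plate-corrected calcium response at least 3 library SD above typical, normal starting fluorescence, not activating the receptor alone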;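 note: compound read alongside a low EC10 to EC30 dose of BAM8-22 agonist; peak minus trough fluorescence over baseline measured at the second addition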
# RGS4 block valid – RGS4 inhibitor validation; shares compounds with RGS4 block; HEK293 M3R/RGS4, carbachol calcium Fluo-4 fluorescence; carbachol added at its EC20; 0 = buffer wells, 100 = carbachol control; calcium response, % at 10 µM; actives 65% (n = 1,700); AID 492999;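 active = duplicate-averaged calcium response above the buffer-only control mean plus 5 SD of those controls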;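 note: integrated fluorescence ratio F max minus min over baseline F0; higher response in RGS4-induced cells means RGS4 inhibition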
# RGS4 uninduced – checks RGS4 inhibitor effects in non-induced HEK293 M3R cells. shares compounds with RGS4 block. actives 20% (n = 1,900). AID 493000. activity (percent), % at 10 µM. carbachol calcium Fluo-4; submaximal (EC20) carbachol stimulus; buffer wells 0%, carbachol control wells 100%; call rule not given here;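 note: RGS4 induction absent so cells express M3R without RGS4; higher means more calcium signal and flags a non-specific hit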
# M3R basal Ca ctr – signal in non-induced cells without carbachol, RGS4 inhibitor counter-screen | shares compounds with RGS4 block | HEK293 M3R/RGS4 non-induced, Fluo-4 calcium, no carbachol; normalised: buffer wells 0%, carbachol wells 100% | calcium response (agonist-mode artifact), % at 10 µM | actives 22% (n = 1,900) | AID 493001;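 active = duplicate-averaged calcium rise in uninduced cells above buffer wells' mean plus 5 SD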
# * hit, by the source's call; i = inactive; . = not tested or not shown. Sampled rows, rich in hits. Any-hit rate of the full collection: about 3.5%.
SMILES,MrgX1 antagonist,RGS4 block,RGS4 pot,MrgX1 ag,MrgX1 PAM,RGS4 block valid,RGS4 uninduced,M3R basal Ca ctr
COc1ccc(/C=C/c2c([N+](=O)[O-])c(=O)n(C)c(=O)n2C)c(OC)c1,i,i,i,i,i,.,.,.
CCCCn1c(=O)[nH]c(=O)c2c1nc(Cn1ncc(Cl)c(Cl)c1=O)n2CCC,i,21*,i,i,i,34%*,56%*,i
CCN(CC)c1ccc(/C=N/NC(=O)c2cc(C)nc3ccccc23)cc1,i,i,i,i,i,.,.,.
COCCCNC(=O)c1cn(Cc2c(F)cccc2Cl)nn1,i,5.1*,i,i,i,i,i,i
Cc1ccc2[nH]c3c(c2c1)CCC3=O,i,i,i,i,i,.,.,.
O=C(c1cc(-c2ccccn2)nc2ccc(Br)cc12)N1CCc2ccccc2C1,.,i,i,.,.,.,.,.
CCCCCCc1ccc(-c2ncc(N)cn2)cc1,i,6.7*,i,i,i,29%*,61%*,i
CCOc1cc(/C=C\c2[nH]c(=O)[nH]c(=O)c2[N+](=O)[O-])ccc1OC(C)CC (stereo not drawn),i,i,i,i,i,.,i,50%*
Cc1ccc(C(C2=C(O)CC(C)(C)CC2=O)C2C(=O)CC(C)(C)CC2=O)o1 (stereo not drawn),i,9.3*,i,i,i,16%*,i,i
O=c1[nH]c2ccc(Cl)cc2c(-c2ccccc2)c1N1CCN(c2ccccn2)CC1,i,7.5*,i,i,i,17%*,i,i
O=C(O)CCCCCN1C(=O)/C(=C\c2ccc(-c3ccc(Cl)cc3)o2)SC1=S,i,36*,-11*,i,i,44%*,i,48%*
COCCCN(C(=O)c1ccccc1F)c1nc(-c2ccc(OC)cc2)cs1,i,i,i,i,i,.,.,.
O=C(C1=COCCO1)N1CCN(C(c2ccccc2)c2ccccc2)CC1,i,i,i,i,i,.,.,.
COc1ccc(OC)c(C(C[N+](=O)[O-])c2c(C)cc3ccccn23)c1 (stereo not drawn),i,i,i,i,i,i,i,i
COc1ccc(NS(=O)(=O)c2ccc3nc(COc4cccc5ccccc45)[nH]c3c2)cc1,i,8.5*,i,i,i,7.0%*,i,i
OCC(CO)(CO)N=Cc1cc(Br)ccc1O,i,5.8*,i,i,i,i,i,i
O=C(NNC(=O)c1ccccc1O)c1cccc(Br)c1,i,i,i,i,i,.,.,.
CCNc1nc(NCC)n2c(SCC(=O)Nc3ccccc3C(F)(F)F)nnc2n1,i,i,i,i,i,.,.,.
CCCc1ccc(-c2cc(NC(=O)CSc3nnc(N)s3)n(-c3ccccc3)n2)cc1,i,8.8*,i,i,i,20%*,i,i
Cc1ccc(CNC(=O)CC(C)S(=O)(=O)c2ccc3c(c2)NC(=O)CS3)o1 (stereo not drawn),i,i,i,i,i,.,.,.
Cc1c(C(=O)OCC(C)(C)CN(C)C)oc2ccccc12,i,i,i,i,i,.,.,.
Fc1ccc(C2N(c3ccccc3)C(=S)N3CCCN23)cc1 (stereo not drawn),i,i,i,i,i,.,.,.
O=c1[nH]c2cc3c(cc2cc1CN(Cc1cccs1)Cc1nnnn1Cc1ccco1)OCCO3,i,7*,i,i,i,i,i,i
CCCOc1ccc(/C(O)=C2/C(=O)C(=O)N(CCCn3ccnc3)C2c2cccnc2)cc1 (stereo not drawn),i,i,i,i,i,.,.,.
Cc1ccccc1-c1cc(C(=O)N2CCCC2)c2ccccc2n1,i,i,i,i,i,.,.,.
SMILES,MrgX1 antagonist,RGS4 block,RGS4 pot,MrgX1 ag,MrgX1 PAM,RGS4 block valid,RGS4 uninduced,M3R basal Ca ctr
COCCNC(=S)N/N=C(\C)c1ccccc1OC,i,5.7*,i,i,i,40%*,i,i
O=C(CCc1nnc2ccc(N3CCOCC3)nn12)Nc1ccc(F)cc1F,i,i,i,i,i,.,.,.
O=C(c1cccc([N+](=O)[O-])c1)N1CCCC(C(=O)N2CCN(c3ccccc3)CC2)C1 (stereo not drawn),i,i,i,i,i,.,.,.
COc1ccccc1/C=C1\CCC(C2CCCC2)C1=O (stereo not drawn),i,i,i,i,i,.,.,.
O=c1cc(-c2ccc(Cl)cc2)nc(N2CCN(c3ccccc3)CC2)[nH]1,i,9.7*,i,i,i,i,32%*,i
O=S(=O)(Nc1cccc2c1CCCC2)c1ccc(Cl)cc1,i,i,i,i,i,.,.,.
CCC(=O)c1cn([C@@H](CCC(OC)OC)CC(=O)OC(C)(C)C)cc1CC,i,i,i,i,i,.,.,.
CCOC(=O)c1ccc(N2C(=O)c3n[nH]c(-c4ccco4)c3C2c2ccc([N+](=O)[O-])cc2)cc1 (stereo not drawn),i,i,i,i,i,i,i,i
Cc1ccc(C(=O)CN(C(=O)c2ccc(Cl)c(Cl)c2)N2C(=O)C3C4C=CC(C4)C3C2=O)cc1 (stereo not drawn),i,i,i,i,i,.,.,.
CS(=O)(=O)Nc1ccc(C2=NN(S(C)(=O)=O)C(c3ccc4nccnc4c3)C2)cc1 (stereo not drawn),i,i,i,i,i,.,.,.
CCOC(=O)c1ccc(-c2ccc(/C=N/NC(=O)Cc3nnc(N)s3)o2)cc1,i,i,i,i,i,.,.,.
Cc1[nH]n(-c2ccccc2)c(=O)c1C(C[N+](=O)[O-])c1ccc(F)cc1 (stereo not drawn),i,i,i,i,i,.,i,7.5%*

# Screening data (PubChem BioAssay)
